Results published in ChEMBL document CHEMBL1153534, “Design and synthesis of androgen receptor antagonists with bulky side chains for overcoming antiandrogen resistance” (J Med Chem, 2009).
Calls of active or inactive are those of the source. No cut-off for these calls is given here.

Tests used:
[1] = test system: CWR22R; test: Cytotoxicity against human 22Rv1 cells after 72 hrs by MTT assay; format: functional, cell-based; details: 22Rv1, 72 h
[2] = molecular target: T1, Progesterone receptor (Homo sapiens) (UniProt P06401); test: Antagonist activity at human PR B-form expressed in human PC3 cells assessed as inhibition of R5020-induced transactivation at 0.1 uM after 24 hrs by luciferase reporter gene assay; format: functional, cell-based; details: PC-3
T1 sequence (whole entry): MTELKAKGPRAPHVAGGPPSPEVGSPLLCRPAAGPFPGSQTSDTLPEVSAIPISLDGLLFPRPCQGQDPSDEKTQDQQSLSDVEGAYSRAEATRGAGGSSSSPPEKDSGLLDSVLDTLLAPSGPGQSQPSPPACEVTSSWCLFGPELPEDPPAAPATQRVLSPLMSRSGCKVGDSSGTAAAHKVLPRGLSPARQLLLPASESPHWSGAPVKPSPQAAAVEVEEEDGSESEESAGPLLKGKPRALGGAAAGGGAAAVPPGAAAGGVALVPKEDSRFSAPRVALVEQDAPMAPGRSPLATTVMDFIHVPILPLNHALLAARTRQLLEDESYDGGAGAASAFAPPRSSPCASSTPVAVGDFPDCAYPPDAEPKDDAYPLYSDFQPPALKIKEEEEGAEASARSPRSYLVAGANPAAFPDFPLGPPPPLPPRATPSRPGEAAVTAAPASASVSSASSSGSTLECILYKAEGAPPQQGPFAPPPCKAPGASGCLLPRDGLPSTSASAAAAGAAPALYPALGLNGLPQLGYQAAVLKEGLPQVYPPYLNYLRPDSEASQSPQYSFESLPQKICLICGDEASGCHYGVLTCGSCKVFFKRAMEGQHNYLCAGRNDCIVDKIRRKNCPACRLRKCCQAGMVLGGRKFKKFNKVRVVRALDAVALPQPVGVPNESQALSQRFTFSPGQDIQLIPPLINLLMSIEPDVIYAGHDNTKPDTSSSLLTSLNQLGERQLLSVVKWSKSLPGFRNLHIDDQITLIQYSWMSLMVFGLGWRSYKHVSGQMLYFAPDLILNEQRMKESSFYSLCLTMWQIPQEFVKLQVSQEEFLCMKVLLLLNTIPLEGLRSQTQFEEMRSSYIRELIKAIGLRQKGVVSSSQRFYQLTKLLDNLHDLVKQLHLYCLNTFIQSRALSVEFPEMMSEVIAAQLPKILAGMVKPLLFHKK
Summary of the method: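 PC-3 cells carrying a luciferase reporter for transactivation by the human PR B form. Antagonist mode used 10 nM R5020 as the agonist. Agonist mode ran in the absence of R5020. Luciferase read-out.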

[3] = molecular target: T2, Androgen receptor (Rattus norvegicus) (UniProt P15207); test: Binding affinity to rat androgen receptor ligand binding domain by competitive fluorescence polarization assay
T2 sequence (whole entry): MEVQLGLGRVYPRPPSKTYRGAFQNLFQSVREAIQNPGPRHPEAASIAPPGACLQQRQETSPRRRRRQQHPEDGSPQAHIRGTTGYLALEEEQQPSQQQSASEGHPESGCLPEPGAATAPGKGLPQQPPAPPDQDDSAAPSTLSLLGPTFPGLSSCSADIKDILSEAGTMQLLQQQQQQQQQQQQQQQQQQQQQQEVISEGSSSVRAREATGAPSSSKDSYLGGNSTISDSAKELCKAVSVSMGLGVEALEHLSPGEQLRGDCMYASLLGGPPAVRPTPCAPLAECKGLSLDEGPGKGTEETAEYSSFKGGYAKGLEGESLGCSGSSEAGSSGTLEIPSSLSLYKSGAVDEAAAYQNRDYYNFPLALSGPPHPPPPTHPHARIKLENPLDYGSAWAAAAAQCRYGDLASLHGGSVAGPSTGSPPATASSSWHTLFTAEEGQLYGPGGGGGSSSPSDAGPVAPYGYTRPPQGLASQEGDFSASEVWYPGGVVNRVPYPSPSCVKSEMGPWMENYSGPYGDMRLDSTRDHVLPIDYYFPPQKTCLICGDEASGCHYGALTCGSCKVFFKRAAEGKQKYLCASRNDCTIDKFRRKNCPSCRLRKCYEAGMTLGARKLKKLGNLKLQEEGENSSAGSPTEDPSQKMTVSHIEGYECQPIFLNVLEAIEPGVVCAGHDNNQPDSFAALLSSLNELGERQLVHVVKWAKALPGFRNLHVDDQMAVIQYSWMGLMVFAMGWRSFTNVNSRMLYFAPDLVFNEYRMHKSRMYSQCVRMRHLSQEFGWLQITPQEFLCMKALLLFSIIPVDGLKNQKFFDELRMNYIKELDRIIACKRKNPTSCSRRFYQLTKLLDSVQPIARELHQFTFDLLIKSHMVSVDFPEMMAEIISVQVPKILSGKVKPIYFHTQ
Summary of the method: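 Competitive fluorescence polarization with the PolarScreen AR competitor kit, measuring displacement of a fluorescent tracer from the AR-LBD. Polarization was normalized to DMSO vehicle, which sets the maximum. Tracer without receptor sets the minimum, and DHT served as positive control. Average ± sd of experiments in triplicate.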

Activity [2]: inactive
Activity [3]: Dose-dependent effect
Structure (SMILES): COc1cc(/C=C(\C(=O)/C=C/C2=C(C)CCCC2(C)C)C(=O)/C=C/c2ccc(O)c(OC)c2)ccc1O
IC50 [1]: 2.2 µM
